Key:
Mus musculus [1] = assay: Antiinflammatory activity against xylene-induced ear edema in Kunming mouse assessed as edema weight at 20 mg/kg, po after 2 hrs relative to control; assay type: functional
Method in brief: (§1)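 Male Kunming mice (groups of 12; n = 11 per table footnote) were dosed orally as a suspension in 0.5% CMC, with CMC vehicle and positive control groups. After 30 min, 0.03 ml xylene went on both surfaces of the right ear, with the left ear as control. Mice were killed 2 h later. 7 mm ear punches were weighed, and edema was taken as right minus left weight. Groups were compared by one-way ANOVA, p < 0.05.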

Mus musculus [2] = assay: Inhibition of xylene-induced ear edema in Kunming mouse at 30 mg/kg, po after 2 hrs relative to control; assay type: functional; method in brief: as §1
Mus musculus [3] = assay: Antiinflammatory activity against xylene-induced ear edema in Kunming mouse assessed as edema weight at 30 mg/kg, po after 2 hrs relative to control; assay type: functional; method in brief: as §1
Mus musculus [4] = assay: Inhibition of xylene-induced ear edema in Kunming mouse at 20 mg/kg, po after 2 hrs relative to control; assay type: functional; method in brief: as §1
Mus musculus [5] = assay: Toxicity in mouse assessed as tail bleeding time at 200 mg/kg, po after 30 mins; assay type: organism-based; parameters: dose 200 mg/kg, route oral; conditions: in vivo, 0.5 h
Method in brief: (§2)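 Male mice (18–22 g) were dosed orally, and bleeding time was recorded before dosing and at each post-dose time. Each mouse was held in a tube with its tail protruding, and a 2 mm tail cut was made. Blood was wiped away with tissue every 30 s until bleeding ceased, and the time was recorded. The comparison group received NS.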

Mus musculus [6] = assay: Toxicity in mouse assessed as tail bleeding time at 200 mg/kg, po after 45 mins; assay type: organism-based; parameters: dose 200 mg/kg, route oral; conditions: in vivo, 0.75 h; method in brief: as §2
Mus musculus [7] = assay: Toxicity in mouse assessed as tail bleeding time at 200 mg/kg, po after 60 mins; assay type: organism-based; parameters: dose 200 mg/kg, route oral; conditions: in vivo, 1 h; method in brief: as §2
Mus musculus [8] = assay: Toxicity in mouse assessed as tail bleeding time at 200 mg/kg, po after 90 mins; assay type: organism-based; parameters: dose 200 mg/kg, route oral; conditions: in vivo, 1.5 h; method in brief: as §2

Compound | Activity (Mus musculus [1]) | inhibition in vivo at 20 mg/kg (Mus musculus [4]) | Activity (Mus musculus [5]) | Activity (Mus musculus [6]) | Activity (Mus musculus [7]) | Activity (Mus musculus [8]) | further results
O=C/C=C/c1ccccc1 | 3.4 mg | – | – | – | – | – | –
O=Cc1ccc(Cl)cc1 | 3.8 mg | – | – | – | – | – | –
O=C(N[C@H](CO)CCCO)c1ccccc1 | 3.38 mg | – | – | – | – | – | –
C[C@@H](O)[C@H](CO)NC(=O)c1ccccc1 | 3.32 mg | – | – | – | – | – | –
Cc1ccc(C=O)cc1 | 3.72 mg | – | – | – | – | – | –
O=C(NC(CO)CO)c1ccccc1 | 3.25 mg | – | – | – | – | – | –
O=C(N[C@H](CO)CCO)c1ccccc1 | 4.01 mg | – | – | – | – | – | –
CC(=O)Oc1ccccc1C(=O)O [ASPIRIN] | – | – | – | – | – | – | inhibition in vivo at 30 mg/kg (Mus musculus [2]): 40.7%; Activity (Mus musculus [3]): 1.85 mg
O=C(Cc1ccccc1)NC(CO)CCCO (single isomer, unassigned) | 3.53 mg | – | – | – | – | – | –
O=C(Cc1ccccc1)NC(CO)CCO (single isomer, unassigned) | 3.44 mg | – | – | – | – | – | –
CC(O)C(CO)NC(=O)Cc1ccccc1 (single isomer, unassigned) | 3.35 mg | – | – | – | – | – | –
O=Cc1ccc([N+](=O)[O-])cc1 | 3.39 mg | – | – | – | – | – | –
C[C@@H]1O[C@H](c2ccc(Cl)cc2)OC[C@H]1NC(=O)Cc1ccccc1 | – | 46.1% | 118.4 s | 119.6 s | 118.6 s | 119 s | –
C[C@@H]1O[C@H](c2ccccc2)OC[C@H]1NC(=O)Cc1ccccc1 | – | 41.3% | 118.5 s | 119 s | 118.6 s | 117.9 s | –
Cc1ccc([C@H]2OC[C@H](NC(=O)Cc3ccccc3)CO2)cc1 | – | 35.6% | 117.2 s | 118.6 s | 118.4 s | 119.2 s | –
C[C@@H]1O[C@H](c2ccccc2)OC[C@H]1NC(=O)c1ccccc1 | – | 43.9% | 118.7 s | 118.9 s | 118.6 s | 118.9 s | –
O=Cc1ccccc1 [BENZALDEHYDE] | 3.45 mg | – | – | – | – | – | –
O=C(Cc1ccccc1)NC(CO)CO | 3.88 mg | – | – | – | – | – | –
O=C(Cc1ccccc1)N[C@H]1CO[C@H](c2ccccc2)OC1 | – | 37.8% | 118.5 s | 119.3 s | 117.8 s | 118.9 s | –
C[C@@H]1O[C@@H](c2ccc([N+](=O)[O-])cc2)OC[C@H]1NC(=O)c1ccccc1 | – | 57.4% | 118.4 s | 119.2 s | 117.2 s | 118.9 s | –
O=C(Cc1ccccc1)N[C@H]1CO[C@@H](c2cccc([N+](=O)[O-])c2)OC1 | – | 41.3% | 117.7 s | 118.5 s | 119.2 s | 118.6 s | –
Cc1ccc([C@@H]2OC[C@@H](NC(=O)Cc3ccccc3)[C@@H](C)O2)cc1 | – | 42.3% | 117.9 s | 118.6 s | 119 s | 118.5 s | –
O=Cc1cccc([N+](=O)[O-])c1 [3-NITROBENZALDEHYDE] | 3.5 mg | – | – | – | – | – | –

Reference: ChEMBL document CHEMBL1149585, “Toward the development of chemoprevention agents. Part 1: Design, synthesis, and anti-inflammatory activities of a new class of 2,5-disubstituted-dioxacycloalkanes” (Bioorg Med Chem, 2007)
